Results published in ChEMBL document CHEMBL4411287, “Discovery and optimization of a series of 3-substituted indazole derivatives as multi-target kinase inhibitors for the treatment of lung squamous cell carcinoma” (Eur J Med Chem, 2019).

Experiments:
[1] = target: Platelet-derived growth factor receptor beta (Homo sapiens) (UniProt P09619); test: Inhibition of PDGFR-beta (unknown origin) at 1000 nM relative to control
Summary of the method: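 ELISA with purified recombinant kinase on plates precoated with poly(Glu,Tyr) 4:1 at 20 µg/mL. ATP 10 µM in HEPES pH 7.4 buffer with MgCl2, MnCl2, Na3VO4 and DTT. Run 60 min at 37 °C. Detected with anti-phosphotyrosine PY99, HRP secondary antibody and o-phenylenediamine, read at 490 nm. Inhibition % = [1 − A490/A490 control]×100. 1% DMSO as negative control.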

[2] = Tmax in ICR(CD-1) mouse at 10 mg/kg, po administered via gavage by triple quadrupole mass spectrometric analysis; assay type: ADME, organism-based; conditions: in vivo
Summary of the method: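 Dosed by gavage at 1 mg/mL in 1% Tween80/water to male ICR mice, 18-22 g, n=3. Blood taken at 0.25, 0.5, 1, 2, 4, 8 and 24 h. Plasma precipitated with methanol:acetonitrile (1:1) containing internal standard, then UPLC-MS/MS on a C18 column with an ammonium acetate/formic acid–acetonitrile gradient. Tmax read directly from the data; MRT calculated per animal from concentration–time curves.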

[3] = target: Receptor-type tyrosine-protein kinase FLT3 (Homo sapiens) (UniProt P36888); test: Inhibition of FLT-3 (unknown origin) at 100 nM relative to control
Summary of the method: (§1)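 Purified recombinant kinase domains run in ELISA on precoated poly(Glu,Tyr) 4:1 (20 µg/mL) with 10 µM ATP in 50 mM HEPES pH 7.4, 50 mM MgCl2, 0.5 mM MnCl2, 0.2 mM Na3VO4, 1 mM DTT; 1% DMSO control; 60 min at 37 °C. Phosphotyrosine read by PY99 antibody, HRP anti-mouse IgG, OPD/H2O2 at 490 nm; inhibition = [1−A490/A490control]×100%; two separate experiments.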

[4] = target: Fibroblast growth factor receptor 3 (Homo sapiens) (UniProt P22607); test: Inhibition of FGFR3 (unknown origin) at 10 nM relative to control; summary of the method: as §1
[5] = target: T1, Ephrin type-B receptor 2 (Homo sapiens) (UniProt P29323); test: Inhibition of EPH-B2 (unknown origin) at 100 nM relative to control; summary of the method: as §1
T1 sequence (whole entry): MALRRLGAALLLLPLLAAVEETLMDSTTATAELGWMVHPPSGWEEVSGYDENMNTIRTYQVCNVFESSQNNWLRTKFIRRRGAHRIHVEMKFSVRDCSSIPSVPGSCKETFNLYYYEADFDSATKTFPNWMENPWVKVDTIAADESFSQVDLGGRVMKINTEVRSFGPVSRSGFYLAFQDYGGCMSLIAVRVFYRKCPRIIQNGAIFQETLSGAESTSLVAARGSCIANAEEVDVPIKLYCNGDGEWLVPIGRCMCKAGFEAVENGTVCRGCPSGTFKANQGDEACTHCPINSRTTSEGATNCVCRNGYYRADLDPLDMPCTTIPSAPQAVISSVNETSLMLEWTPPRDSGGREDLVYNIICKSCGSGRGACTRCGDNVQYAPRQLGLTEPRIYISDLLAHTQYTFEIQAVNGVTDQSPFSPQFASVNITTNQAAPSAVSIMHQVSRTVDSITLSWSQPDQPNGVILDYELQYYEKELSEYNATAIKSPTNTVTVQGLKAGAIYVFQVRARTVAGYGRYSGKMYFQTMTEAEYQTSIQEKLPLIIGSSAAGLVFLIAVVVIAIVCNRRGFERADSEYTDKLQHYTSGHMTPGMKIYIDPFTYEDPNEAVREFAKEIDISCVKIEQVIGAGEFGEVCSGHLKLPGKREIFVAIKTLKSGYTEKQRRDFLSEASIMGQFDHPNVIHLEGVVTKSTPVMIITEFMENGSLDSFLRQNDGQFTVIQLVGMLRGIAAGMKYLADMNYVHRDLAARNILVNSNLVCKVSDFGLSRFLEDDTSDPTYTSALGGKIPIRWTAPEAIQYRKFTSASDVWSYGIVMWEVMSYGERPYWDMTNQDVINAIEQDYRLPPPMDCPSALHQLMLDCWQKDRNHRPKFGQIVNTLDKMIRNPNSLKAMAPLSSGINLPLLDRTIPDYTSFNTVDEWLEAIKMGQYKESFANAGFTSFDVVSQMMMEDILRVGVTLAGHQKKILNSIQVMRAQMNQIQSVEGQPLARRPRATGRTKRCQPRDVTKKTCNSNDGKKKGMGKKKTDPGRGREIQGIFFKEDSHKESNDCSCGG

[6] = Antiproliferative activity against human UM-UC-14 cells harboring FGFR3 mutation after 72 hrs by CCK8 assay; assay type: functional, cell-based; conditions: UMUC14, 72 h
Summary of the method: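 Cells seeded at low density in growth medium and compounds added the next day. Incubated 72 h, then proliferation read by sulforhodamine B, MTT or CCK-8. IC50 obtained by four-parameter concentration-response curve fitting.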

[7] = target: Tyrosine-protein kinase ABL1 (Homo sapiens) (UniProt P00519); test: Inhibition of ABL (unknown origin) at 100 nM relative to control
[8] = target: T1, Ephrin type-B receptor 2 (Homo sapiens); test: Inhibition of EPH-B2 (unknown origin) at 10 nM relative to control; summary of the method: as §1

Sequence of Tyrosine-protein kinase ABL1 (Homo sapiens) (P00519 whole entry): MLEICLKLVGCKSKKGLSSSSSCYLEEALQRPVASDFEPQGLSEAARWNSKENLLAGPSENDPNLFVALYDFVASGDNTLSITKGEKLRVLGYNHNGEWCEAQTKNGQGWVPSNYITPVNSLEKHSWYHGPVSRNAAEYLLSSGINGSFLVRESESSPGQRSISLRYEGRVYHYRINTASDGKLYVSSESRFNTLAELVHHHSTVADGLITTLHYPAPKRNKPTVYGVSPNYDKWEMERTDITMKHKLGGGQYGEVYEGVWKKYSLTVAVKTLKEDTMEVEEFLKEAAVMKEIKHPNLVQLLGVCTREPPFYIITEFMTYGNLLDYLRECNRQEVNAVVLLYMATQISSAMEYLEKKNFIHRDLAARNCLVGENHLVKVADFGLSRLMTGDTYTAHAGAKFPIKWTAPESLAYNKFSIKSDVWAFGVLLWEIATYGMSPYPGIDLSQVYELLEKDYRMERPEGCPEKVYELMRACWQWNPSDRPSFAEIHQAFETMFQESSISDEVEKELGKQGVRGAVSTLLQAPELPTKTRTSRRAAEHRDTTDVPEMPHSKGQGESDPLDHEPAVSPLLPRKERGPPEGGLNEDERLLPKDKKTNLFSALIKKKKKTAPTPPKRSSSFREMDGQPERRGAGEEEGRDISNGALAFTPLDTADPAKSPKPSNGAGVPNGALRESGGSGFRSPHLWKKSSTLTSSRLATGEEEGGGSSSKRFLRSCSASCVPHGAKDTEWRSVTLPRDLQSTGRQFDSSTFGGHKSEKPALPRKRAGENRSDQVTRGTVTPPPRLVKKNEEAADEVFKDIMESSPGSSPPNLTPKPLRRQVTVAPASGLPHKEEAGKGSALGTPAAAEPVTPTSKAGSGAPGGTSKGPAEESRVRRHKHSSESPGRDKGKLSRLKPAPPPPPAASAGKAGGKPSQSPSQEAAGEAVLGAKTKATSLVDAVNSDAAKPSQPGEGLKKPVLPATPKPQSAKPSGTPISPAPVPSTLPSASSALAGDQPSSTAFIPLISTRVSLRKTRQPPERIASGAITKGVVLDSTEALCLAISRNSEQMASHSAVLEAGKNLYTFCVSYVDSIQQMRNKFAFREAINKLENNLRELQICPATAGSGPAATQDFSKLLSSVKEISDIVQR
Sequence of Platelet-derived growth factor receptor beta (Homo sapiens) (P09619 whole entry): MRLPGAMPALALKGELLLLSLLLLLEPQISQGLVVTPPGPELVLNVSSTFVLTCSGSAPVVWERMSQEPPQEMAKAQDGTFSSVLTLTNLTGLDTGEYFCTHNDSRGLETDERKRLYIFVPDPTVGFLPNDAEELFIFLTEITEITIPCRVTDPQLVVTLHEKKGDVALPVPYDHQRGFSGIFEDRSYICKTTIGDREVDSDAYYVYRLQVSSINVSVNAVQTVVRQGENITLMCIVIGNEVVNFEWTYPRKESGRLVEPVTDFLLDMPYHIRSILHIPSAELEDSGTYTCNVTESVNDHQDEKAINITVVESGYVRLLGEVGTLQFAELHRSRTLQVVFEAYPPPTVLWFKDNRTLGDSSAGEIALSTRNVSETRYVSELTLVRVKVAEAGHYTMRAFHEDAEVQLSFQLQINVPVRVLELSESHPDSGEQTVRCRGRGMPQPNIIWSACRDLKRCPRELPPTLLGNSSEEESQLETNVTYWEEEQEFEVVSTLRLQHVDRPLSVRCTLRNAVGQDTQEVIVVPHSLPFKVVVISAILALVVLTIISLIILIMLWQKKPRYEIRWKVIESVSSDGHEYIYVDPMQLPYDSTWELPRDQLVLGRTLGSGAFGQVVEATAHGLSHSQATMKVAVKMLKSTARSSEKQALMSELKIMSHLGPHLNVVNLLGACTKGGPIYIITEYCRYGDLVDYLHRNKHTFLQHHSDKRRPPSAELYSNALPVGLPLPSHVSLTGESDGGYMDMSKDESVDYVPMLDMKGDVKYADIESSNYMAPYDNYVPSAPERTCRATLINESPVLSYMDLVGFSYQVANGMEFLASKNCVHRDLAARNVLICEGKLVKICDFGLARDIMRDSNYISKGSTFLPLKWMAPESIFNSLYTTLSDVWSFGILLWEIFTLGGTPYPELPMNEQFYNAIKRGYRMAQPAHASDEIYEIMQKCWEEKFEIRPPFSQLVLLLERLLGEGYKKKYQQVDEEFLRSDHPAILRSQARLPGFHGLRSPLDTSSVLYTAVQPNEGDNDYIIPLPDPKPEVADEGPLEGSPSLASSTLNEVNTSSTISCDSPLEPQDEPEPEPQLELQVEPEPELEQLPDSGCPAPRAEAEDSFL
Sequence of Receptor-type tyrosine-protein kinase FLT3 (Homo sapiens) (P36888 whole entry, the tested form may be a part): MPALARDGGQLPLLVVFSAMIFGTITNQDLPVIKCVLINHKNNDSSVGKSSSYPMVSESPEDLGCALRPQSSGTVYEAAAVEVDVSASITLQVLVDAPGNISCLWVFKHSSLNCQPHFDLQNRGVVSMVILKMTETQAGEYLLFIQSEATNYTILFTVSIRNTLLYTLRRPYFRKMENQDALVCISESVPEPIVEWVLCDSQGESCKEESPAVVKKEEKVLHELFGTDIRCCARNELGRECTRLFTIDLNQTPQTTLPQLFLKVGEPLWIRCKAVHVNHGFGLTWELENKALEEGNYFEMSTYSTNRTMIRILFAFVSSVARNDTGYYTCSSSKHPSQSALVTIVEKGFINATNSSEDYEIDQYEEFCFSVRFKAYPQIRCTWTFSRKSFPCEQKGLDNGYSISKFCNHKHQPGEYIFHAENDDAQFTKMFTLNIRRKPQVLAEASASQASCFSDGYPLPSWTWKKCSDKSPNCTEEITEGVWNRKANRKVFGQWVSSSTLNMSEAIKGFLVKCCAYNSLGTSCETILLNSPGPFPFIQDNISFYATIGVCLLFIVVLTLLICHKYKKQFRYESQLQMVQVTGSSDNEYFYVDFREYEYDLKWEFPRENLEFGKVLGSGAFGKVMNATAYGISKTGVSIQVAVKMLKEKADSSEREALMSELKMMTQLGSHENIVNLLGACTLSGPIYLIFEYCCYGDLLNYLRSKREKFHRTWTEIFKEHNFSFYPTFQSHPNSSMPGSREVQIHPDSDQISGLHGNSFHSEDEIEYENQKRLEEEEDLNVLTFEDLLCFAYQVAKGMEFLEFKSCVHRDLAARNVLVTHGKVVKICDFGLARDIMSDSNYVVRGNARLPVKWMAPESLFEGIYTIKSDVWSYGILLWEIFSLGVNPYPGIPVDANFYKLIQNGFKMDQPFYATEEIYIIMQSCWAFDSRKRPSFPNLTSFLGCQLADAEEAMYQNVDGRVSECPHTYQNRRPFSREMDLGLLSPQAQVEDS
Sequence of Fibroblast growth factor receptor 3 (Homo sapiens) (P22607 23-806 limits assumed): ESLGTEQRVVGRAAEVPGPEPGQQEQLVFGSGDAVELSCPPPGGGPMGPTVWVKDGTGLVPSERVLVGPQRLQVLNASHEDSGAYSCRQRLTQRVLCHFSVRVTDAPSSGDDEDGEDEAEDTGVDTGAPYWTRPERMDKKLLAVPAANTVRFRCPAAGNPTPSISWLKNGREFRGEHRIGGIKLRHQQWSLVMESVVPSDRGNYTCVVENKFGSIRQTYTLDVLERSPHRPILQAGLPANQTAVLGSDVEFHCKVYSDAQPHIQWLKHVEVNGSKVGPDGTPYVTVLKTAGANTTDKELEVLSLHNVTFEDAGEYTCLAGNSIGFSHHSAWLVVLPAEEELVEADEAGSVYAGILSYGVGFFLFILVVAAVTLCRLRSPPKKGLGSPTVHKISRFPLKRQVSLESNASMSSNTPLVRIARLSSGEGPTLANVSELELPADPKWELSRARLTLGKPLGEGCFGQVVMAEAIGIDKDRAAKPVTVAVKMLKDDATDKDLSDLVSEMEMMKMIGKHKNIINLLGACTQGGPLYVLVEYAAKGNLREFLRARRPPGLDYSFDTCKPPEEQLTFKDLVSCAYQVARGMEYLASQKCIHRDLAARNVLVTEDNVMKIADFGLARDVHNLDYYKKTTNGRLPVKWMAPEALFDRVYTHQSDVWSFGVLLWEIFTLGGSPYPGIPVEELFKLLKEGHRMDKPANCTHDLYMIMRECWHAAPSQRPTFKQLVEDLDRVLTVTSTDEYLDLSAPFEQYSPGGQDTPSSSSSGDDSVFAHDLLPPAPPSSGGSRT

inhibition [1]: 100%
Tmax [2]: 2 h
inhibition [3]: 80.6%
inhibition [4]: 52.3%
inhibition [5]: 76.7%
inhibition [7]: 100%
inhibition [8]: 48%
SMILES: Cc1ccc(C(=O)Nc2cccc(C(F)(F)F)c2)cc1-c1ccc2c(-c3cnn(C4CC4)c3)n[nH]c2c1
IC50 [6]: 307 nM
